Bioassay records as filed in PubChem BioAssay.
The list is not random: actives were taken first. Their share in the collection is about 1.6%.
LEDGF integ inh = blocks HIV-1 LEDGF/p75-dependent DNA integration; TR-FRET IN-LEDGF/p75 DNA integration, Eu/Cy5; inhibition, % at 3.7 µM; actives 0.64% (n = 370,000); AID 743269;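 active = inhibition above the screen-wide mean plus 3 SD, cut at about 13% in these data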;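 also: signal is the Cy5 over europium emission ratio at 671 and 618 nm; 0% = plate median of compound wells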
MBD2 DNA inh = blocks human MBD2 binding to methylated DNA | Q9UBB5 | TR-FRET, MBD2 binding to methylated oligonucleotide | inhibition, % at 4.4 µM | actives 0.31% (n = 370,000) | AID 686964; in the data active = inhibition above about 13%
Target sequence (Q9UBB5 whole entry, looked up): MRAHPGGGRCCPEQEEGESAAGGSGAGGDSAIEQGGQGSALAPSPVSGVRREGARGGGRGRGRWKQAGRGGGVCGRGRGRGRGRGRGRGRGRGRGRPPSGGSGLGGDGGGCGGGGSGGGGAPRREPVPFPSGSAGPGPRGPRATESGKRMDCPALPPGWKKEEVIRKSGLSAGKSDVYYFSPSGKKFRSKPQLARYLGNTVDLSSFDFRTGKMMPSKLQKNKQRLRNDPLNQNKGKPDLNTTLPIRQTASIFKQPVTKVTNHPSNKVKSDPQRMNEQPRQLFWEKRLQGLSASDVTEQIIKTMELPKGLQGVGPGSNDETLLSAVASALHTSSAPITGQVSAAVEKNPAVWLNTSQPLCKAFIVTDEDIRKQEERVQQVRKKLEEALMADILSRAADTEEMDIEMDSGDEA
TDP2 inh = TDP2 (human) inhibition, absorbance primary screen; O95551; recombinant TDP2, T5PNP hydrolysis, p-nitrophenol absorbance 415 nm; inhibition, % at 12.8 µM; actives 0.34% (n = 370,000); AID 720702;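 active = inhibition above the mean of all tested compounds plus 3 SD, set per campaign, cut at about 25% in these data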;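 also: 0% = DMSO with enzyme and 100% = buffer with substrate but no TDP2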
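Evaluation: % inhibition relative to enzyme-containing and enzyme-free wells. Material: recombinant human TDP2. Benchmarks: enzyme-free and DMSO wells. Timing: enzyme reaction with compound for 2 h at 37 °C. Compound dosing: 12.8 µM only. Measured by: p-Nitrophenol epi absorbance. Reagent: T5PNP substrate at 5 mM, a TopII-DNA adduct mimic. Replication: single well per compound.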
UHRF1 MBD2 ctr = UHRF1 methyl-DNA binding inhibition. Q96T88. UHRF1 binding to methylated oligo, TR-FRET. inhibition, % at 4.4 µM. actives 0.75% (n = 370,000). AID 687016; in the data active = inhibition above about 21%;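 also: UHRF1 SRA domain binding a hemimethylated CpG hairpin DNA probe; 0% = median of test compound wells and 100% = reference inhibitor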
* marks the source's active call; other numbers are inactive results.

SMILES | LEDGF integ inh | MBD2 DNA inh | TDP2 inh | UHRF1 MBD2 ctr
Cc1noc(C)c1S(=O)(=O)Nc1ccc(C(=O)NC2CCCCC2C)cc1 (stereo not drawn) | -1 | -3 | 8 | -2
c1ccc(CCNc2nc(-c3cccnc3)cs2)cc1 | -1 | -4 | -2 | 49*
CCOC(=O)CCCCC(=O)c1[nH]c(=O)[nH]c1C[n+]1ccc(C)cc1 | 8 | -4 | 9 | -3
O=C(Nc1nncs1)c1cccnc1Cl | -1 | 10 | 12 | 25*
CN(C)c1ccc(NC(=S)OC2CCC23CCC(c2ccccc2)CC3)cc1 (stereo not drawn) | 0 | -4 | 8 | -1
CC(/C=N/n1c(-c2cccnc2)n[nH]c1=S)=C\c1ccco1 | -2 | -12 | -2 | -2
C(/C=C\c1ccco1)=NN1CCN(Cc2cccc3ccccc23)CC1 | 2 | 2 | -2 | -5
COc1cc(C(=O)NNC(=O)c2ccc(NC(=O)C(C)(C)C)cc2)cc(OC)c1OC | -4 | 4 | -1 | 32*
CCOc1ccccc1N1CCN(Cc2ccc(OC)c(OC)c2)CC1 | -2 | 2 | 13 | 23*
CCCCNC(=O)C[C@@H]1C[C@@]2(C(=O)OCC)CCC=C2N(Cc2ccc3c(c2)OCO3)C1=O | -2 | 7 | 2 | 21*
CCCCOCCCNC(=O)C[C@H]1C[C@@]2(C(=O)OC)C(=C[C@H](C(C)(C)C)O[C@@H]2C)N(Cc2cccc3ccccc23)C1=O | -4 | -1 | 1 | 0
C[C@@H]1COc2cccc(F)c2S(=O)(=O)N1C | -4 | -1 | 9 | 0
O=C(O)c1ccccc1C(=O)Nc1ccccc1 | 2 | -1 | -4 | 1
O=C1c2cccnc2C(=O)N1CO | -2 | -4 | 7 | -2
O=C(CC1C(=O)NCCN1C/C=C/c1ccccc1)NCCc1ccncc1 (stereo not drawn) | 0 | 10 | -1 | 23*
CCCOC(=O)CCCCCCCCC(O)CN1CCCCC1 (stereo not drawn) | 1 | 11 | -5 | 23*
CCCCOc1[nH]c2nc(-c3ccco3)n(Cc3ccco3)c(=N)c2c1C#N | 19* | 0 | 7 | 6
CN(CCc1ccccc1)C(=O)c1ccc(NC(=O)Cc2cccc(NC(=O)C3CCN(C(=O)C4CCCCC4)CC3)c2)cc1 | 3 | -5 | -11 | -2
CN=c1scc(C)n1/N=C/c1cc(Br)c(O)c(OC)c1 | -6 | 2 | 2 | -2
Cc1nc2cc(C(=O)N3CCN(C(=O)C(C)(C)C)CC3)ccc2n1C1CCCC1 | -2 | 4 | 2 | 3
O=C(CCc1ccc(O)c(O)c1)N/N=C/c1cc2c(cc1[N+](=O)[O-])OCO2 | 53* | 5 | -1 | 28*
CC(C)=CCOc1ccc2c(C)c(CC(=O)N3C[C@H]4C[C@@H](C3)c3cccc(=O)n3C4)c(=O)oc2c1C | 3 | 0 | 2 | 35*
C#CCOCCOCCOCCNc1nc(N2CCN(C(=O)[C@H](CCC(=O)O)n3cc(CN)nn3)CC2)nc(N2CCN(C(=O)[C@H](CCC(=O)O)n3cc([C@@H](N)[C@H](C)CC)nn3)CC2)n1 | 8 | 6 | -6 | 22*
Cc1noc(C)c1S(=O)(=O)Nc1ccc(C(=O)NC2CCCCCC2)cc1 | 7 | 11 | 14 | 21*
CS(=O)(=O)N(CC(=O)N1CCCCCC1)c1ccc(Cl)cc1 | 7 | -2 | 6 | 29*
SMILES | LEDGF integ inh | MBD2 DNA inh | TDP2 inh | UHRF1 MBD2 ctr
O=C(NNC(=O)c1ccc([N+](=O)[O-])cc1)c1ccc(NS(=O)(=O)c2cccs2)cc1 | 7 | 1 | 0 | 1
COc1ccc(N(CC(=O)Nc2cccc(SC)c2)S(C)(=O)=O)cc1Cl | 1 | 5 | -2 | 5
CN1CCN(CCCCOc2ccc(Br)cc2)CC1 | 1 | 11 | 4 | 4
COc1ccc(OC)c(CCNC(=O)C2CCN(c3ncnc4c3nc3n4CCCCC3)CC2)c1 | -3 | 0 | 0 | 26*
CCOC(=O)C1(CC/C(C)=N\NC(N)=O)CC(C)OC1=O (stereo not drawn) | 1 | 6 | -16 | 21*
CC(C)C(=O)NC(=S)Nc1sc2c(c1C(N)=O)CCCC2 | 1 | 6 | 5 | 50*
COC1=Nc2ccccc2N2CCN=C12 | -1 | 3 | -2 | 1
COc1ccccc1NC(=S)NCc1cccnc1 | 0 | -1 | -6 | 1
COc1ccc(CNC(=O)C[C@H]2C[C@H](C(=O)N3CCCCC3)[C@@]3(C)c4[nH]c5ccc(Cl)cc5c4CCN3C2=O)cc1OC | -4 | 11 | -2 | 21*
COC(=O)[C@]12C[C@H](CC(=O)NCc3ccc(OC)c(OC)c3)C(=O)N(CCC3=CCCCC3)C1=C[C@H](COCc1ccccc1)O[C@@H]2C | -3 | -4 | -3 | -1
CCCCNC(=O)Nc1cc(C)on1 | -1 | 1 | 2 | 0
Cc1ccc2c(c1)c1c3n2CCN(C(=O)CN2CCN(C)CC2)C3CCC1 (stereo not drawn) | 0 | 2 | 0 | -2
